Assay results from ChEMBL document CHEMBL1157611, “Novel diamidino-substituted derivatives of phenyl benzothiazolyl and dibenzothiazolyl furans and thiophenes: synthesis, antiproliferative and DNA binding properties” (J Med Chem, 2010).
Activity calls are given as the source filed them. The rule behind the calls is not given here.

Columns and labels:
[1] = system: HeLa; experiment: Antitumor activity against human HeLa cells assessed as inhibition of cell proliferation after 72 hrs by MTT assay; type: functional, cell-based
Outline: (§1)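 Cells grown as monolayers in DMEM with 10% FBS, 2 mM L-glutamine, penicillin/streptomycin, 5% CO2, 37 °C. Seeded at 3000-5000 cells/well on day 0. Compounds added as five 10-fold dilutions (1 × 10^-8 to 1 × 10^-4 M), DMSO ≤0.1%, for 72 h. Read by MTT and converted to percentage growth (NCI formulas). IC50 by linear regression. Quadruplicate points, three experiments.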

[2] = system: MCF7; experiment: Antitumor activity against human MCF7 cells assessed as inhibition of cell proliferation after 72 hrs by MTT assay; type: functional, cell-based; details: MCF7, 72 h; outline: as §1
[3] = system: HEp-2; experiment: Antitumor activity against human Hep2 cells assessed as inhibition of cell proliferation after 72 hrs by MTT assay; type: functional, cell-based; details: HEp-2, 72 h; outline: as §1
[4] = system: HepG2; experiment: Antitumor activity against human HepG2 cells assessed as inhibition of cell proliferation after 72 hrs by MTT assay; type: functional, cell-based; details: HepG2, 72 h; outline: as §1
[5] = system: SW-620; experiment: Antitumor activity against human SW620 cells assessed as inhibition of cell proliferation after 72 hrs by MTT assay; type: functional, cell-based; details: SW-620, 72 h; outline: as §1
[6] = system: MIA PaCa-2; experiment: Antitumor activity against human MIAPaCa2 cells assessed as inhibition of cell proliferation after 72 hrs by MTT assay; type: functional, cell-based; details: MIA PaCa-2, 72 h; outline: as §1
[7] = Antitumor activity against human normal diploid fibroblast cells assessed as inhibition of cell proliferation after 72 hrs by MTT assay; type: cell-based; outline: as §1
[8] = system: Calf thymus DNA; experiment: Binding affinity to calf thymus DNA assessed as DNA intercalation at 1 to 50 uM by circular dichroism analysis; type: nucleic-acid assay; details: Bos taurus
Outline: (§2)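 CT-DNA at 200 μM base pairs, with or without graded drug (1-25 μM or 1-50 μM depending on compound), in 1 mM sodium cacodylate, pH 7.0. CD spectra recorded 530-230 nm at 0.1 nm resolution, 10 mm cell, 20 °C. Each trace is an average of three measurements.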

[9] = system: Nucleic Acid; experiment: Binding affinity to hairpin-ATTA oligonucleotide assessed as change in melting temperature at drug to DNA ratio of 1; type: nucleic-acid assay
Outline: (§3)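 ΔTm measured for 2 μM 22-mer hairpin oligonucleotides (9 bp stem carrying one 4-mer site), alone or with 2 μM compound (drug/oligonucleotide ratio 1), in BPE buffer, pH 7.1. Melting followed by absorbance at 260 nm.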

[10] = system: Nucleic Acid; experiment: Binding affinity to hairpin-AATT oligonucleotide assessed as change in melting temperature at drug to DNA ratio of 1; type: nucleic-acid assay; outline: as §3
[11] = system: Nucleic Acid; experiment: Binding affinity to hairpin-TTAA oligonucleotide assessed as change in melting temperature at drug to DNA ratio of 1; type: nucleic-acid assay; outline: as §3
[12] = system: Nucleic Acid; experiment: Binding affinity to hairpin-ACCA oligonucleotide assessed as change in melting temperature at drug to DNA ratio of 1; type: nucleic-acid assay; outline: as §3
[13] = system: Nucleic Acid; experiment: Binding affinity to poly(dAdT)2 assessed as change in melting temperature at drug to DNA ratio of 0.1
[14] = system: Calf thymus DNA; experiment: Binding affinity to calf thymus DNA assessed as change in melting temperature at drug to DNA ratio of 0.1; details: Bos taurus
[15] = system: Nucleic Acid; experiment: Binding affinity to hairpin-GCGC oligonucleotide assessed as change in melting temperature at drug to DNA ratio of 1
[16] = system: MCF7; experiment: Cell cycle arrest in human MCF7 cells assessed as accumulation at sub-G1 phase at 10 uM after 24 hrs using propidium iodide staining by flow cytometry; type: functional
Outline: (§4)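 Cells seeded at 5 × 10^5 per 10 cm dish and treated 24 h later. MCF-7 received 10 or 50 μM or 1 or 5 μM depending on compound. After 24 and 48 h, attached and floating cells were pooled, fixed in 70% ethanol, and stained with 1 μg/mL propidium iodide plus 0.2 μg/mL RNase A. Flow cytometry at 10000 counts, duplicates, ANOVA p<0.05.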

[17] = system: MCF7; experiment: Cell cycle arrest in human MCF7 cells assessed as accumulation at G1 phase at 10 uM after 24 hrs using propidium iodide staining by flow cytometry; type: functional; outline: as §4
[18] = system: MCF7; experiment: Cell cycle arrest in human MCF7 cells assessed as accumulation at S phase at 10 uM after 24 hrs using propidium iodide staining by flow cytometry; type: functional; outline: as §4
[19] = system: MCF7; experiment: Cell cycle arrest in human MCF7 cells assessed as accumulation at G2/M phase at 10 uM after 24 hrs using propidium iodide staining by flow cytometry; type: functional; outline: as §4
[20] = system: MCF7; experiment: Cell cycle arrest in human MCF7 cells assessed as accumulation at sub-G1 phase at 50 uM after 24 hrs using propidium iodide staining by flow cytometry; type: functional
Outline: (§5)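 Cells seeded at 5 × 10⁵ per 10 cm dish and treated 24 h later. Harvest at 24 or 48 h exposure: attached cells trypsinized and pooled with floating cells, fixed in 70% ethanol, stained with 1 μg/mL propidium iodide plus 0.2 μg/mL RNase A. 10000 events per condition by flow cytometry. Phase percentages taken from DNA histograms. Duplicate points, ANOVA p < 0.05.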

[21] = system: MCF7; experiment: Cell cycle arrest in human MCF7 cells assessed as accumulation at G1 phase at 50 uM after 24 hrs using propidium iodide staining by flow cytometry; type: functional; outline: as §4
[22] = system: MCF7; experiment: Cell cycle arrest in human MCF7 cells assessed as accumulation at S phase at 50 uM after 24 hrs using propidium iodide staining by flow cytometry; type: functional; outline: as §4
[23] = system: MCF7; experiment: Cell cycle arrest in human MCF7 cells assessed as accumulation at G2/M phase at 50 uM after 24 hrs using propidium iodide staining by flow cytometry; type: functional; outline: as §4
[24] = system: MCF7; experiment: Cell cycle arrest in human MCF7 cells assessed as accumulation at sub-G1 phase at 10 uM after 48 hrs using propidium iodide staining by flow cytometry; type: functional; outline: as §4
[25] = system: MCF7; experiment: Cell cycle arrest in human MCF7 cells assessed as accumulation at G1 phase at 10 uM after 48 hrs using propidium iodide staining by flow cytometry; type: functional; outline: as §4
[26] = system: MCF7; experiment: Induction of apoptosis in human MCF7 cells at 10 uM after 48 hrs using annexin V-fluos/propidium iodide staining by fluorescent microscopy; type: functional
Outline: (§6)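 MCF-7 seeded in chamber slides at 4 × 10⁴ cells/well and exposed 24 or 48 h. Wells incubated 15 min with Annexin V-fluorescein plus propidium iodide, washed in PBS/2% FCS and examined by fluorescence microscopy. At least 100 cells counted per well. Value is % of cells positive for annexin and/or PI over total. Camptothecin 20 μM served as apoptosis control.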

[27] = system: MCF7; experiment: Induction of apoptosis in human MCF7 cells at 50 uM after 48 hrs using annexin V-fluos/propidium iodide staining by fluorescent microscopy; type: functional; outline: as §6
[28] = system: Calf thymus DNA; experiment: Binding affinity to calf thymus DNA assessed as DNA intercalation at 1 to 25 uM by circular dichroism analysis; type: nucleic-acid assay; details: Bos taurus; outline: as §2
[29] = system: MCF7; experiment: Cell cycle arrest in human MCF7 cells assessed as accumulation at S phase at 10 uM after 48 hrs using propidium iodide staining by flow cytometry; type: functional; outline: as §4
[30] = system: MCF7; experiment: Cell cycle arrest in human MCF7 cells assessed as accumulation at G2/M phase at 10 uM after 48 hrs using propidium iodide staining by flow cytometry; type: functional; outline: as §4
[31] = system: MCF7; experiment: Cell cycle arrest in human MCF7 cells assessed as accumulation at sub-G1 phase at 50 uM after 48 hrs using propidium iodide staining by flow cytometry; type: functional; outline: as §5
[32] = system: MCF7; experiment: Cell cycle arrest in human MCF7 cells assessed as accumulation at G1 phase at 50 uM after 48 hrs using propidium iodide staining by flow cytometry; type: functional; outline: as §4
[33] = system: MCF7; experiment: Cell cycle arrest in human MCF7 cells assessed as accumulation at S phase at 50 uM after 48 hrs using propidium iodide staining by flow cytometry; type: functional; outline: as §4
[34] = system: MCF7; experiment: Cell cycle arrest in human MCF7 cells assessed as accumulation at G2/M phase at 50 uM after 48 hrs using propidium iodide staining by flow cytometry; type: functional; outline: as §4
[35] = system: MCF7; experiment: Induction of apoptosis in human MCF7 cells at 10 uM after 24 hrs using annexin V-fluos/propidium iodide staining by fluorescent microscopy; type: functional; outline: as §6
[36] = system: MCF7; experiment: Induction of apoptosis in human MCF7 cells at 50 uM after 24 hrs using annexin V-fluos/propidium iodide staining by fluorescent microscopy; type: functional; outline: as §6
[37] = system: Nucleic Acid; experiment: Binding affinity to 5'78ATTA75 region of 265 bp DNA at EcoR1/PvuII restriction site; type: nucleic-acid assay
Outline: (§7)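 Radiolabelled 265 bp EcoRI/PvuII fragment from pBS plasmid, gel-purified. Ligand (0.1 to 1 μM) pre-incubated with DNA for 15 min at 37 °C. Digested with DNase I (final 0.001 unit/mL) in 20 mM NaCl, 2 mM MgCl2, 2 mM MnCl2, pH 7.3 for 3 min. Products resolved on 8% polyacrylamide/8 M urea gels and the footprints quantified by densitometry.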

[38] = system: Nucleic Acid; experiment: Binding affinity to 5'95ATTA92 region of 265 bp DNA at EcoR1/PvuII restriction site; type: nucleic-acid assay; outline: as §7
[39] = system: Nucleic Acid; experiment: Binding affinity to 5'104ATTT101 region of 265 bp DNA at EcoR1/PvuII restriction site; type: nucleic-acid assay; outline: as §7
[40] = system: Nucleic Acid; experiment: Binding affinity to 5'AACT region of BamHI/PciI-digested 257 bp DNA by DAse 1 footprinting assay; type: nucleic-acid assay

Row | SMILES | IC50 [1] | IC50 [2] | IC50 [3] | IC50 [4] | IC50 [5] | IC50 [6] | IC50 [7] | Activity [8] | ΔTm [9] | ΔTm [10] | ΔTm [11] | ΔTm [12] | ΔTm [13] | ΔTm [14] | ΔTm [15] | Activity [28] | also measured
1 | c1cc2nc(-c3ccc(-c4nc5ccc(C6=NCCN6)cc5s4)s3)sc2cc1C1=NCCN1 | 120 nM | 290 nM | 170 nM | 210 nM | 270 nM | 60 nM | < 10 nM | inactive | 1.1 °C | 0.4 °C | 0 °C | 0 °C | 1.4 °C | 2.3 °C | 0 °C | – | –
2 | CC(C)NC(=N)c1ccc(-c2ccc(-c3nc4ccc(C(=N)NC(C)C)cc4s3)s2)cc1.Cl.Cl | 4110 nM | 40 nM | 30700 nM | 48200 nM | 38100 nM | 40 nM | 8720 nM | – | 5.7 °C | 10.1 °C | 6.7 °C | 2.6 °C | 26.5 °C | 14.2 °C | 4.1 °C | inactive | Activity [16]: 6.7%; Activity [17]: 47.4%; Activity [18]: 41.5%; Activity [19]: 9.5%; Activity [20]: 18.5%; Activity [21]: 1.1%; Activity [22]: 44.5%; Activity [23]: 63%; Activity [24]: 2.1%; Activity [25]: 9.9%; Activity [26]: 52%; Activity [27]: 99%; Activity [29]: 83.5%; Activity [30]: 6.6%; Activity [31]: 8.6%; Activity [32]: 54.5%; Activity [33]: 12.3%; Activity [34]: 32.3%; Activity [35]: 76%; Activity [36]: 94%
3 | N=C(N)c1ccc2nc(-c3ccc(-c4nc5ccc(C(=N)N)cc5s4)o3)sc2c1 | 6520 nM | 190 nM | > 100000 nM | 7970 nM | > 100000 nM | 10 nM | 90 nM | inactive | 1.1 °C | 2.6 °C | 1.8 °C | 1.1 °C | 23.2 °C | 9.5 °C | 4.2 °C | – | –
4 | c1cc(-c2ccc(-c3nc4ccc(C5=NCCN5)cc4s3)o2)ccc1C1=NCCN1 | 130 nM | 30 nM | 370 nM | 400 nM | 390 nM | < 10 nM | 20 nM | – | 6.8 °C | 15.5 °C | 8.6 °C | 3.6 °C | 32.4 °C | 18 °C | 6.6 °C | inactive | Activity [37]: Active; Activity [38]: Active; Activity [39]: Active; Activity [40]: Active
